Calb FLC: affects C. albicans growth with fluconazole. C. albicans CaCi-2 (fluconazole-resistant clinical isolate) + fluconazole, Alamar Blue growth, 48 h. growth inhibition, % (no concentration beside the values). 0.57% of 300,000 active;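 active means growth inhibition above about 58% in most replicates, limit read from the data, passing the limit was not always enough; inconclusive means exactly half the replicates above a set limit; inactive means most replicates below a set limit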;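 further: all wells also contain fluconazole at 8 µg/ml as a sub-toxic cotreatment; 0% = median of DMSO wells and 100% = median of geldanamycin control wells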
HSF1 inhib: HSF1 inhibition; NIH3T3-HGL HSE-luciferase, MG132-induced, luminescence 8 h; stronger effect = lower value; activity change, negative = inhibition, % at 7.5 µM (by protocol); 0.77% of 300,000 active; AID 2098;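 active means more than half of replicate wells show activity change below -50%, luminescence cut by over half; inconclusive means some wells, but at most half, below -50%; inactive means no replicate well below -50%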;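 further: luciferase reports HSF-1 transcriptional activity via heat shock element; 0% = median of DMSO wells and -100% = zero luminescence signal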
HSF1 activator: increases HSF-1 driven luciferase reporter signal; NIH3T3-HGL HSF-1 luciferase reporter, MG132, 8 h; 100% = twice DMSO control signal; activation, % at 9 µM; 1.7% of 300,000 active;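 active means mean replicate activation of at least 50% with a set share of replicates each reaching 50%; inconclusive means only one of those two conditions met; inactive means mean below 50% and too few replicates reaching it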;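 further: 0% = median of the neutral control wells and 100% = twice that signal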
HIF activator: HIF pathway transcriptional activation | U2OS HRE-luciferase reporter, luminescence; normalized: DMSO 0%, desferrioxamine 100% | activation, % at 7.5 µM (by protocol) | 0.32% of 300,000 active | AID 1910;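 active means mean activation of at least 10% of the iron chelator positive control signal, with at least half of replicates also reaching 10%; inconclusive means mean and replicate majority disagree about reaching 10%; inactive means mean and most replicates under 10%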
T cruzi inh: T. cruzi replication inhibition. T. cruzi beta-gal in NIH3T3, luminescence, 90 h. inhibition, % (test concentration not listed). 1.4% of 300,000 active;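 active means mean inhibition across valid replicates above about 55%, limit read from the data; inconclusive means mean below that limit but half or more replicates reach it; inactive means mean below it, under half of replicates reach it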;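 further: signal also drops with host cell toxicity which is not excluded here; 0% = plate median of DMSO wells and 100% = zero luminescence signal; higher percent means less beta-gal luminescence so fewer parasites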
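Material: NIH/3T3 host cells with β-galactosidase reporter T. cruzi; Input: 5,000 host fibroblasts per well; Medium: DMEM, 2% fetal bovine serum; Compound: 50 nL DMSO compound solution per well; Schedule: 3 h host attachment, then at least 90 h co-culture; Detection: luminescent β-galactosidase signal after 60 min lysis.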
Active calls of the source: *. The list is not random: actives were taken first. Their share in the collection is about 4.4%.

Screening COc1ccc(C(=O)CCN2CCN(c3ccccc3F)CC2)cc1 returned Calb FLC -1, HSF1 inhib 11, HSF1 activator 32, HIF activator 0 and T cruzi inh 63*.
`Cc1nn(CCCC(=O)Nc2cccnc2Cl)c(C)c1[N+](=O)[O-]` gave Calb FLC 5, HSF1 inhib -3, HSF1 activator -11, HIF activator 0 and T cruzi inh -16.
`CCc1ccc(OCC(=O)NC(NC(=S)Nc2ccccc2C)C(Cl)(Cl)Cl)cc1` (stereo unspecified) gave Calb FLC 4, HSF1 inhib 5, HSF1 activator 11, HIF activator -2 and T cruzi inh 55*.
`CC(/C=N/NC(=O)c1ccco1)=C\c1ccccc1` gave Calb FLC 21, HSF1 inhib 35, HSF1 activator 55*, HIF activator 0 and T cruzi inh -4.
For CN1CCCN(C(=O)/C=C/c2ccc(Cl)cc2Cl)CC1 the results were Calb FLC 7, HSF1 inhib -4, HSF1 activator 4, HIF activator 2 and T cruzi inh 28.
CC1C(c2ccccc2)N(C)C(c2ccccc2)CC1(O)c1ccc(F)cc1 (stereo unspecified) was read as Calb FLC -5, HSF1 inhib -5, HSF1 activator -2, HIF activator 0 and T cruzi inh 58*.
O=C(C1CCC1)N1CCN(c2ccc(C(F)(F)F)cc2[N+](=O)[O-])CC1 was read as Calb FLC -3, HSF1 inhib 2, HSF1 activator 2, HIF activator 0 and T cruzi inh -7.
For COc1cccc(C(=O)SC2=NCCS2)c1 the results were Calb FLC -2, HSF1 inhib -7, HSF1 activator -4, HIF activator 327* and T cruzi inh -12.
`CC(=O)Nc1ccc(N(C(=O)Cc2c[nH]c3ccccc23)C(C(=O)NC2CCCCC2)c2ccco2)cc1` (stereo unspecified) gave Calb FLC 38, HSF1 inhib 0, HSF1 activator -2, HIF activator -1 and T cruzi inh -4.
Screening CN(C)c1nnnn1Cc1ccc(Cl)cc1Cl returned Calb FLC -8, HSF1 inhib 5, HSF1 activator 35, HIF activator 0 and T cruzi inh 4.
`O=C(NC1CCN(Cc2ccccc2)CC1)C1CCN(S(=O)(=O)c2ccccc2)CC1` gave Calb FLC -1, HSF1 inhib 1, HSF1 activator -10, HIF activator 0 and T cruzi inh 57*.
For COc1ccccc1CNC(=O)C(C)NS(=O)(=O)c1ccc(Br)cc1 (stereo unspecified) the results were Calb FLC 3, HSF1 inhib -73*, HSF1 activator -80, HIF activator 0 and T cruzi inh 0.
Screening COc1ccc(C2NC(=O)c3ccccc3O2)cc1 (stereo unspecified) returned Calb FLC -8, HSF1 inhib 6, HSF1 activator 24, HIF activator 1 and T cruzi inh -7.
Screening O=C(NC(=S)N(CCc1ccccc1)CCc1ccccc1)c1ccco1 returned Calb FLC -25, HSF1 inhib 97, HSF1 activator 68*, HIF activator 1 and T cruzi inh 39.
Screening COc1ccc(CCNc2oc(COc3ccc(Br)cc3)nc2C#N)cc1OC returned Calb FLC 13, HSF1 inhib 33, HSF1 activator 56*, HIF activator 0 and T cruzi inh 25.
For COC(=O)c1ccc(N=NN2CCCCCC2)cc1 the results were Calb FLC -23, HSF1 inhib 32, HSF1 activator 75*, HIF activator 3 and T cruzi inh -2.
For CCCOc1ccc(-c2c(=O)n(OCC(=O)OCC)c3ccccc3[n+]2[O-])cc1 the results were Calb FLC 12, HSF1 inhib 34, HSF1 activator 56*, HIF activator 3 and T cruzi inh -7.
Screening CC(C)(C)C(=O)C1=C(O)C(=O)N(Cc2ccccc2)C1c1ccccc1F (stereo unspecified) returned Calb FLC 33, HSF1 inhib 6, HSF1 activator 35, HIF activator 0 and T cruzi inh 26.
For CN(c1cccc(NC(=O)Nc2cccc(Cl)c2)c1)S(C)(=O)=O the results were Calb FLC -15, HSF1 inhib 36, HSF1 activator 66*, HIF activator 2 and T cruzi inh 8.
Cc1onc(-c2ccccc2Cl)c1C(=O)Nc1ccc(OCC(=O)N2CCOCC2)cc1 was read as Calb FLC inconclusive, HSF1 inhib -85*, HSF1 activator -87, HIF activator 0 and T cruzi inh -5.
For Cc1cc(Cl)c2oc(C(=O)N(C)CCc3cnn(C)c3)c(C)c2c1 the results were Calb FLC 3, HSF1 inhib 22, HSF1 activator 25, HIF activator 0 and T cruzi inh 11.
O=S1(=O)N=C(N2CCOCC2)c2ccccc21 was read as Calb FLC 3, HSF1 inhib -1, HSF1 activator 2, HIF activator -1 and T cruzi inh -19.
`C=CCc1ccccc1OCC(O)CN1CCN(CCN2C(=O)c3cccc4cccc(c34)C2=O)CC1` (stereo unspecified) gave Calb FLC 54, HSF1 inhib 44, HSF1 activator 61*, HIF activator -1 and T cruzi inh 44.
`Cc1cccc(CCNC(=O)CCc2nnc(CCc3ccccc3)o2)n1` gave Calb FLC -11, HSF1 inhib -2, HSF1 activator 9, HIF activator 0 and T cruzi inh -10.
N#Cc1nc(COc2ccccc2)oc1N1CCCC1 was read as Calb FLC 3, HSF1 inhib 11, HSF1 activator 3, HIF activator -1 and T cruzi inh 7.
CN1CCN(c2ccc(CNC(=O)c3cc4ccccc4o3)cc2)CC1 was read as Calb FLC -5, HSF1 inhib -2, HSF1 activator 1, HIF activator 1 and T cruzi inh 4.
For COc1ccccc1CNC(=O)[C@@H]1CCCN1S(=O)(=O)c1ccc(C)cc1 the results were Calb FLC -12, HSF1 inhib 8, HSF1 activator 27, HIF activator 0 and T cruzi inh -10.
`O=C(O)c1ccc(CN2C(=O)c3ccc(Oc4ccc([N+](=O)[O-])cc4)cc3C2=O)cc1` gave Calb FLC -1, HSF1 inhib -46, HSF1 activator -59, HIF activator -3 and T cruzi inh -10.
`O=C(O)c1ccccc1N=Cc1c(O)n(-c2nccs2)c(=O)c2ccccc12` gave Calb FLC -6, HSF1 inhib -6, HSF1 activator -15, HIF activator 2 and T cruzi inh 14.
`NS(=O)(=O)c1ccc(N=Nc2ccc(O)c3ncccc23)cc1` gave Calb FLC 79*, HSF1 inhib -14, HSF1 activator -11, HIF activator 0 and T cruzi inh 66*.
Screening CN(c1ccc(OCC(=O)Nc2nc(-c3ccccc3)cs2)cc1)S(=O)(=O)c1ccc(F)cc1 returned Calb FLC 27, HSF1 inhib -5, HSF1 activator -6, HIF activator 0 and T cruzi inh 55*.
For COc1cccc2sc(NC(=O)c3ccc(Br)s3)nc12 the results were Calb FLC -5, HSF1 inhib 21, HSF1 activator 33, HIF activator 4 and T cruzi inh 10.
